Experimental data of several laboratories.
Each line is one published result; the experiments were not run side by side. pEC50, pIC50, pKi: −log10 of the molar value.
DRD3: D(3) dopamine receptor (DRD3, Homo sapiens, UniProt P35462)
GLP1R: Glucagon-like peptide 1 receptor (GLP1R, Homo sapiens, UniProt P43220)

SMILES | target | test | setting | measurement | value
O=C(Nc1cccc(-c2ccn3c(CC4CC4)nnc3c2C(F)(F)F)c1)c1ccc(S(=O)(=O)F)cc1 | Metabotropic glutamate receptor 5 (GRM5, Homo sapiens, UniProt P41594) | calcium signal, agonist |  | pEC50 | < 4.30
CC(C)[C@H](NC(=O)[C@@H]1CSSC(C)(C)[C@H](NC(=O)[C@@H](N)CC(=O)O)C(=O)N[C@@H](Cc2ccccc2)C(=O)N[C@H](Cc2c[nH]c3ccccc23)C(=O)N[C@@H](CCCN)C(=O)N[C@@H](Cc2ccc(N)cc2)C(=O)N1)C(=O)O | Urotensin-2 receptor (UTS2R, Homo sapiens, UniProt Q9UKP6) | ligand displacement, radioligand | cell membranes | pKi | 8.57
CN(C)CCCN1c2ccccc2Sc2ccccc21 | DRD3 | ligand displacement, radioligand |  | pIC50 | 7.12
CO/N=C1\C[C@]2(C[C@@H]3C[C@@H](C/C=C(\C)C[C@@H](C)/C=C/C=C4\CO[C@@H]5[C@H](O)C(C)=C[C@@H](C(=O)O3)[C@]45O)O2)O[C@H](/C(C)=C/C(C)C)[C@H]1C | Nuclear receptor subfamily 1 group I member 3 (Homo sapiens, UniProt Q14994) | reporter gene, antagonist |  | pIC50 | 4.36
CCCCNNC(=O)c1ccc(Br)cc1 | Histone deacetylase 5 (HDAC5, Homo sapiens, UniProt Q9UQL6) | enzyme activity, inhibitor, fluorescence |  | pIC50 | < 4.00
CC[C@H](C)[C@H](NC(=O)[C@H](CC(=O)O)NC(=O)[C@H](CC(N)=O)NC(=O)[C@@H](NC(=O)[C@H](Cc1ccccc1)NC(=O)[C@H](CO)NC(=O)CNC(=O)[C@H](CC(=O)O)NC(=O)[C@H](C)NC(=O)[C@@H](N)Cc1c[nH]cn1)[C@@H](C)O)C(=O)N[C@@H](CC(N)=O)C(=O)N[C@@H](CCCCN)C(=O)N[C@H](C(=O)N[C@@H](CC(C)C)C(=O)N[C@@H](CC(=O)O)C(=O)N[C@H](C(=O)N[C@H](C(=O)N[C@@H](C)C(=O)N[C@@H](C)C(=O)N[C@@H](CCC(N)=O)C(=O)N[C@@H](CCC(=O)O)C(=O)N[C@@H](Cc1ccccc1)C(=O)N[C@@H](CC(C)C)C(=O)N[C@@H](CC(=O)O)C(=O)N[C@@H](Cc1c[nH]c2ccccc12)C(=O)N[C@H](C(=O)N[C@H](C(=O)N[C@@H](CC(N)=O)C(=O)N[C@H](C(=O)N[C@@H](CCC(N)=O)C(=O)N[C@H](C(=O)N[C@H](C(=O)N[C@@H](CCC(=O)O)C(=O)O)[C@@H](C)O)C(C)C)[C@@H](C)O)[C@@H](C)CC)C(C)C)[C@@H](C)CC)[C@@H](C)CC)C(C)C | GLP1R | reporter gene, agonist, luciferase |  | pEC50 | 7.52
Cc1cc(O)cc(C)c1C[C@H](N)C(=O)N[C@H](C)C(=O)NCC(=O)N[C@@H](Cc1ccc(Cl)cc1)C(=O)N(C)CCC[C@@]1(c2ccc(F)cc2)OCc2cc(C#N)ccc21 | DRD3 | ligand displacement, radioligand |  | pKi | 6.05
CCN(CC)c1ccc(/C=N/NC(=O)c2ccc(O)cc2)cc1 | Protein smoothened (SMO, Homo sapiens, UniProt Q99835) | ligand displacement |  | pIC50 | 7.00
CC[C@H](C)[C@H](NC(=O)[C@H](Cc1ccccc1)NC(=O)[C@H](CCC(=O)O)NC(=O)[C@H](CCCCN)NC(=O)[C@H](C)NC(=O)[C@H](C)NC(=O)[C@H](CCC(N)=O)NC(=O)CNC(=O)[C@H](CCC(=O)O)NC(=O)[C@H](CC(C)C)NC(=O)[C@H](Cc1ccc(O)cc1)NC(=O)[C@H](CO)NC(=O)[C@@H](NC(=O)[C@@H](NC(=O)[C@H](CC(=O)O)NC(=O)[C@H](CO)NC(=O)[C@@H](NC(=O)[C@H](Cc1ccc(O)cc1)NC(=O)[C@@H](NC(=O)CNC(=O)[C@H](CCC(=O)O)NC(=O)[C@H](C)NC(=O)[C@@H](N)Cc1c[nH]cn1)[C@@H](C)O)[C@@H](C)O)[C@@H](C)CC)[C@@H](C)O)C(=O)N[C@@H](C)C(=O)N[C@@H](Cc1c[nH]c2ccccc12)C(=O)N[C@@H](CC(C)C)C(=O)N[C@H](C(=O)N[C@@H](CC(N)=O)C(=O)NCC(=O)N[C@@H](CCCNC(=N)N)C(=O)NCC(=O)O)C(C)C | GLP1R | reporter gene, agonist, luciferase |  | pEC50 | 9.06
